According to article PMC6988732 (The Biochemical journal, 2013):
Positions count from the first letter of the chain named. Several values for one entry are separate records, joined by “and”; a condition that tells them apart may be missing. Identical values can stand only once.

Key:
PKCθC1B T243A = target: T1, PKCθC1B T243A (Mus musculus, UniProt Q02111, T243A); test: [3H]PDBu binding assay; conditions: for Ki/Kd / Ki: PKCθ C1B T243A; for Ki/Kd: Ki of the diacylglycerol over Kd of PDBu; for Ki: competition of [3H]PDBu binding, mean ± S.E.M.; for reduction in binding affinity compared with the wild-type: T243A vs wild-type PKCθC1B (Kd for PDBu, Ki for DOG/SAG)
T1 sequence (Q02111 232-281 T243A): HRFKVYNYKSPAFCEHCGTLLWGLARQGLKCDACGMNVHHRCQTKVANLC
In short: (§1)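 GST-cleaved mouse PKCθ C1B (residues 232–281), E. coli-expressed, affinity/gel-filtration purified. PEG-precipitation [3H]PDBu binding; Kd from saturable plus linear non-specific fit. Ki: [3H]PDBu at 2–5-fold each construct's Kd, DOG or SAG 1–100000 nM, dried from chloroform with phospholipid, sonicated. PS dependence: total phospholipid 100 μg/ml, PS 0–100%, remainder PC, relative to 100% PS. Means ± S.E.M., three independent experiments.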

PKCθC1B L255G = target: T2, PKCθC1B L255G (Mus musculus, UniProt Q02111, L255G); test: [3H]PDBu binding assay; conditions: for reduction in binding affinity compared with the wild-type: L255G vs wild-type PKCθC1B (Kd for PDBu, Ki for DOG/SAG); for Ki/Kd / Ki: PKCθ C1B L255G; for Ki/Kd: Ki of the diacylglycerol over Kd of PDBu; for Ki: competition of [3H]PDBu binding, mean ± S.E.M.
T2 sequence (Q02111 232-281 L255G): T1 sequence (Q02111 232-281 T243A) with A12T, L24G
In short: as §1

full-length PKCθ T243A = full-length PKCθ T243A (Mus musculus, UniProt Q02111, T243A); test: Membrane translocation in HEK-293 cells; assay type: cell-based; conditions: 250 nM DOG, 2 h
full-length PKCθ L255G = full-length PKCθ L255G (Mus musculus, UniProt Q02111, L255G); test: Membrane translocation in HEK-293 cells; assay type: cell-based; conditions: 250 nM DOG, 2 h
full-length PKCθ Q258G = full-length PKCθ Q258G (Mus musculus, UniProt Q02111, Q258G); test: Membrane translocation in HEK-293 cells; assay type: cell-based; conditions: 250 nM DOG, 2 h
PKCθC1B W253G = target: T3, PKCθC1B W253G (Mus musculus, UniProt Q02111, W253G); test: [3H]PDBu binding assay; conditions: for Ki/Kd / Ki: PKCθ C1B W253G; for Ki/Kd: Ki of the diacylglycerol over Kd of PDBu; for Ki: competition of [3H]PDBu binding, mean ± S.E.M.; for reduction in binding affinity compared with the wild-type: W253G vs wild-type PKCθC1B (Kd for PDBu, Ki for DOG/SAG)
T3 sequence (Q02111 232-281 W253G): T1 sequence (Q02111 232-281 T243A) with A12T, W22G

PKCθC1B Y239A = target: T4, PKCθC1B Y239A (Mus musculus, UniProt Q02111, Y239A); test: [3H]PDBu binding assay; conditions: for Ki/Kd / Ki: PKCθ C1B Y239A; for Ki/Kd: Ki of the diacylglycerol over Kd of PDBu; for Ki: competition of [3H]PDBu binding, mean ± S.E.M.; for reduction in binding affinity compared with the wild-type: Y239A vs wild-type PKCθC1B (Kd for PDBu, Ki for DOG/SAG)
T4 sequence (Q02111 232-281 Y239A): T1 sequence (Q02111 232-281 T243A) with Y8A, A12T
In short: as §1

full-length PKCθ Y239A = full-length PKCθ Y239A (Mus musculus, UniProt Q02111, Y239A); test: Membrane translocation in HEK-293 cells; assay type: cell-based; conditions: 250 nM DOG, 2 h
PKCθC1B Q258G = target: T5, PKCθC1B Q258G (Mus musculus, UniProt Q02111, Q258G); test: [3H]PDBu binding assay; conditions: for Ki/Kd / Ki: PKCθ C1B Q258G; for Ki/Kd: Ki of the diacylglycerol over Kd of PDBu; for Ki: competition of [3H]PDBu binding, mean ± S.E.M.; for reduction in binding affinity compared with the wild-type: Q258G vs wild-type PKCθC1B (Kd for PDBu, Ki for DOG/SAG)
T5 sequence (Q02111 232-281 Q258G): T1 sequence (Q02111 232-281 T243A) with A12T, Q27G
In short: as §1

full-length PKCθ W253G = full-length PKCθ W253G (Mus musculus, UniProt Q02111, W253G); test: Membrane translocation in HEK-293 cells; assay type: cell-based; conditions: 250 nM DOG, 2 h
PKCθC1B wild-type = target: T6, PKCθC1B wild-type (Mus musculus, UniProt Q02111); test: [3H]PDBu binding assay; conditions: for Ki/Kd / Ki: PKCθ C1B WT; for Ki/Kd: Ki of the diacylglycerol over Kd of PDBu; for Ki: competition of [3H]PDBu binding, mean ± S.E.M.
T6 sequence (Q02111 232-281): T1 sequence (Q02111 232-281 T243A) with A12T
In short: as §1

Chain of full-length PKCθ W253G (Q02111 whole entry W253G): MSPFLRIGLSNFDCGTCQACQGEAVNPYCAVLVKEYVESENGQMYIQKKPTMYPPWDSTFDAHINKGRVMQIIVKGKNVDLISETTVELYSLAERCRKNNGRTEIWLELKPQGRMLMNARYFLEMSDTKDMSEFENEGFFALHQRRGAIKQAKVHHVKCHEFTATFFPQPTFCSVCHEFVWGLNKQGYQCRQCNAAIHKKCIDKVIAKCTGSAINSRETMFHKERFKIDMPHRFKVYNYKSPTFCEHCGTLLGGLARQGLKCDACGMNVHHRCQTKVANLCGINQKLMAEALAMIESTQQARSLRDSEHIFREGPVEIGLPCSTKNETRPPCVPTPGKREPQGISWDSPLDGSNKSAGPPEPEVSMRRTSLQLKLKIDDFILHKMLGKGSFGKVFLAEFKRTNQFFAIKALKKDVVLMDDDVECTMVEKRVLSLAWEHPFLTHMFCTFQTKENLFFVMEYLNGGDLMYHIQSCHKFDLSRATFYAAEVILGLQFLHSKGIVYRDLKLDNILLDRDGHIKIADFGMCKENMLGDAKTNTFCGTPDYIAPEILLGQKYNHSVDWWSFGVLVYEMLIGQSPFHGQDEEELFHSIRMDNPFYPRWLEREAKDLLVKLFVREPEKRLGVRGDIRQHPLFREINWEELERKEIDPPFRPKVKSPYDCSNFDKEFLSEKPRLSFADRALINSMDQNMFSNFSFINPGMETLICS
Chain of full-length PKCθ L255G (Q02111 whole entry L255G): as the sequence (Q02111 whole entry W253G) above, with G253W, L255G counted along it
Chain of full-length PKCθ Y239A (Q02111 whole entry Y239A): as the sequence (Q02111 whole entry W253G) above, with Y239A, G253W counted along it
Chain of full-length PKCθ T243A (Q02111 whole entry T243A): as the sequence (Q02111 whole entry W253G) above, with T243A, G253W counted along it
Chain of full-length PKCθ Q258G (Q02111 whole entry Q258G): as the sequence (Q02111 whole entry W253G) above, with G253W, Q258G counted along it

Structure (SMILES) | Ki/Kd (PKCθC1B T243A) | Ki (PKCθC1B T243A) | reduction in binding affinity compared with the wild-type (PKCθC1B T243A) | reduction in binding affinity compared with the wild-type (PKCθC1B L255G) | Ki/Kd (PKCθC1B L255G) | Ki (PKCθC1B L255G) | Ki/Kd (PKCθC1B W253G) | Ki (PKCθC1B W253G) | reduction in binding affinity compared with the wild-type (PKCθC1B W253G) | Ki/Kd (PKCθC1B Y239A) | Ki (PKCθC1B Y239A) | reduction in binding affinity compared with the wild-type (PKCθC1B Y239A) | Ki/Kd (PKCθC1B Q258G) | Ki (PKCθC1B Q258G) | reduction in binding affinity compared with the wild-type (PKCθC1B Q258G) | Ki/Kd (PKCθC1B wild-type) | Ki (PKCθC1B wild-type) | other results
CCCCCCCC(=O)OC[C@H](CO)OC(=O)CCCCCCC [DOG, sn-1,2-dioctanoylglycerol] | 34 | 21.5 ± 1.8 nM | 1.34 fold | 4.72 fold | 17 | 76 ± 24 nM | 159 | 470 ± 69 nM | 29.2 fold and 29 fold | 26 | 86 ± 15 nM | 5.34 fold | 3 | 1840 ± 320 nM | 114 fold | 41 | 16.1 ± 0.7 nM | reduction in membrane translocation compared with the wild-type (full-length PKCθ T243A): 8.98%; reduction in membrane translocation compared with the wild-type (full-length PKCθ L255G): 15.4%; reduction in membrane translocation compared with the wild-type (full-length PKCθ Q258G): 15.9%; greater loss of affinity for DOG than for PDBu caused by W253G (PKCθC1B W253G; W253G vs wild-type): 4 fold; reduction in membrane translocation compared with the wild-type (full-length PKCθ Y239A): 12.0%; reduction in membrane translocation compared with the wild-type (full-length PKCθ W253G): 5.9%
CCCCC/C=C\C/C=C\C/C=C\C/C=C\CCCC(=O)OC(CO)COC(=O)CCCCCCCCCCCCCCCCC (centres unmarked) [SAG, sn-1-stearoyl 2-arachidonyl glycerol] | 9 | 5.5 ± 1.5 nM | 0.63 fold | 8.16 fold | 16 | 71 ± 10 nM | 92 | 271 ± 22 nM | 31.1 fold and 31 fold | 11 | 35.1 ± 5.1 nM | 4.13 fold | 3 | 2260 ± 330 nM | 260 fold | 22 | 8.7 ± 2 nM | stronger binding affinity for SAG than for DOG (PKCθC1B wild-type; C1B domain of PKCθ): 2 fold
